In paper PMC10828771 (Haematologica, 2023):
Residues, ends and D or L forms follow the SMILES beside them. *: point of attachment. Cbz = O=C(OCc1ccccc1)*; CH2F = FC*

Tested on: OPM-2 cells
Experiment: Apoptosis and necroptosis inhibition assays
Assay type: cell-based, human
Summary of the method: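 OPM-2 cells at 250,000 cells/mL pre-incubated 1 h at 37°C in medium containing pan-caspase inhibitor Z-VAD-FMK, necroptosis inhibitor necrostatin-1s, or DMSO. Washed (PBS for Z-VAD-FMK arm), then cultured 72 h with test compound or DMSO. Viability by Zombie-aqua staining and flow cytometry. Z-VAD-FMK arm: mean ± SD of 3 independent experiments.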

Structure (SMILES)	decrease of OSU-13-mediated cell death by pretreatment (100 mM Z-VAD-FMK 1 h, then 1 mM OSU-13 72 h) [%]	effect of pretreatment on OSU-13-mediated cell death (100 μM necrostatin-1s 1 h, then 1 μM OSU-13 72 h)
COC(=O)C[C@H](NC(=O)[C@H](C)NC(=O)[C@@H](NC(=O)OCc1ccccc1)C(C)C)C(=O)CF [Z-VAD-FMK] (Cbz-Val-Ala-Asp(OMe)-CH2F)	20±6.7	
CN1C(=O)NC(Cc2c[nH]c3c(Cl)cccc23)C1=O (centres unmarked) [Necrostatin-1s]		no measurable effect
